# In the library only some 3.2% were active in any assay of this set; here they are far more common.
# 14-3-3 Bad PPI: disrupts binding of bovine 14-3-3 zeta to phospho-Bad peptide; inhibition, % at 21.7 µM; hit rate 0.71% among 220,000; P63103; TR-FRET 14-3-3zeta/Dy647-pBad peptide displacement, 1 h;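 active = inhibition above about 70%, limit read from the data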
# Target sequence (P63103 whole entry, looked up): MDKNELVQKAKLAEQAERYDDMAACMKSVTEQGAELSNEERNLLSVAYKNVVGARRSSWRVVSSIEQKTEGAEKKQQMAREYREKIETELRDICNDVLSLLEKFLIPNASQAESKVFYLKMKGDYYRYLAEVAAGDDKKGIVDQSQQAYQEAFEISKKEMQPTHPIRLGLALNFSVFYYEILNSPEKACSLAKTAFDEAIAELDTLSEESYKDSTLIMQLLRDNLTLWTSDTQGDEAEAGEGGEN
# Biofilm kill mix: mixture kills Candida albicans biofilm cells. hit rate 0.02% among 120,000. AID 1242. inhibition, % at 7.6 µM. C. albicans biofilm persisters + clotrimazole, fluorescence viability; primary screen in compound mixtures of four per well;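 note: compounds exposed to preformed 24 h biofilms for 48 h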
#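 Test system: C. albicans CAF4-2 wild-type biofilms; buffer or medium: RPMI/MOPS medium, pH 7.0; schedule: 24 h biofilm formation, then 48 h compound exposure, 37 °C; detection: Alamar Blue fluorescence; measure: percent inhibition of biofilm viability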
# Hck-Nef inh: blocks Nef-activated human Hck kinase | P08631 | Recombinant Hck-YEEI plus Nef, Z-Lyte FRET kinase assay | inhibition, % at 20 µM | hit rate 0.68% among 220,000 | AID 463187;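 active = Hck-Nef kinase inhibition above about 50%, limit read from the data; inactive = inhibition below that limit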
# Mcl-1 Bim block: inhibitors of Bim-Mcl-1 interaction, human. inhibition, % at 10 µM. Q07820. Bead-based flow cytometry, Bim peptide-Mcl-1 binding. AID 1009. hit rate 0.1% among 190,000; in the data active = inhibition above about 40%
# Target sequence (Q07820 whole entry, looked up): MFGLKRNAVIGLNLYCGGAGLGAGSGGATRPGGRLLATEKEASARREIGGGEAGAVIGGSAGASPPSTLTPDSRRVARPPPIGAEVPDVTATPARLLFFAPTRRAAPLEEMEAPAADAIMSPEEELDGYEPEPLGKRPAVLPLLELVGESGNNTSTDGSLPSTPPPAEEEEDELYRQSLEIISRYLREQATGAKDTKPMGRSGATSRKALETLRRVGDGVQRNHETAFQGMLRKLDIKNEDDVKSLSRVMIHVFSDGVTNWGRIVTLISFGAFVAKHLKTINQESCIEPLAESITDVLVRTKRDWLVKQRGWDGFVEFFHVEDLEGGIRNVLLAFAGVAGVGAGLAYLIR
# Mcl1 Noxa PPI: Mcl-1/Noxa interaction inhibition | TR-FRET Mcl-1/Noxa peptide binding, 2 h | inhibition, % at 21.7 µM | hit rate 1.5% among 220,000;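 active = compounds that cut the protein-peptide binding signal by more than 50% relative to plate controls in a single-dose test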;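 note: His-tagged Mcl-1 with rhodamine Noxa BH3 peptide and terbium anti-His antibody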
# Mcl1 Bid PPI: disrupts binding of human Mcl-1 to Bid peptide | Q07820 | TR-FRET Mcl-1/Bid-Dy647 peptide binding, 1536-well | inhibition, % at 21.7 µM | hit rate 0.97% among 220,000 | AID 1021;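 active = compounds that cut the binding signal by more than half at the single screening dose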;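 note: His-tagged Mcl-1 with europium anti-His antibody binding Bid BH3 peptide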
# Hck Nef conf: Hck-Nef kinase inhibition, confirmation. shares compounds with Hck-Nef inh. Recombinant Hck-YEEI:Nef, Z-Lyte FRET kinase assay. calls only at 10 µM. hit rate 28% among 1,300. AID 463188;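 active = average inhibition of at least 50%, with Z-scores no higher than 3 in both the phospho-tyrosine peptide and fluorescence counterscreens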
# Hits are given with their value; – = inactive; · = no result shown; + = active, no number.
SMILES,14-3-3 Bad PPI,Biofilm kill mix,Hck-Nef inh,Mcl-1 Bim block,Mcl1 Noxa PPI,Mcl1 Bid PPI,Hck Nef conf
COCCCn1c(N)c(C(=O)NCCC(C)C)c2nc3ccccc3nc21,–,·,50.2,–,–,–,–
Cc1ccc(-c2cc(C(F)F)n3ncc(C(=O)N4CCC5(CC4)OCCO5)c3n2)cc1,–,·,–,–,–,–,·
CN(CC(=O)Nc1ccccc1-c1ccccc1)C1CCCCC1,–,–,–,–,–,–,·
O=C1NC(=O)N(Cc2ccco2)C(=O)/C1=C/c1ccc(-c2cccc([N+](=O)[O-])c2)o1,–,–,52.4,–,92.8,–,+
CCc1nnc(NS(=O)(=O)c2ccc(N=Cc3c(O)n(-c4ccc(Cl)cc4)c(=O)[nH]c3=O)cc2)s1,–,–,55.6,–,–,–,–
Nc1c(C(=O)NCc2ccco2)c2nc3ccccc3nc2n1Cc1ccc(F)cc1,·,·,56.6,–,65.5,52.6,–
Nc1cc2nc3ccccc3nc2cc1N,–,–,57.4,·,51.2,–,–
Clc1cccc(Cl)c1CN1CCN(c2ccccc2)CC1,–,·,–,–,–,–,·
O=C1NC(=O)N(c2ccccc2)C(=O)/C1=C/c1ccoc1,–,–,–,–,–,–,·
CCOc1ccc(-n2c(O)c(C=NCCN3CCNCC3)c(=O)[nH]c2=O)cc1,–,·,–,–,–,–,·
Cc1ccccc1OCCCn1cc(C(=O)C(=O)N2CCOCC2)c2ccccc21,–,–,–,–,–,–,·
COc1ccc(N2C(=O)/C(=C/C=C/c3ccccc3[N+](=O)[O-])C(=O)NC2=S)cc1,–,–,62.8,–,88.6,82.6,+
O=C1NC(=S)NC(=O)C1=Cc1ccc2c(c1)CCN2CCCCl,–,–,79.0,·,100.0,–,+
CCCCOCCCn1c(N)c(C(=O)OCCOC)c2nc3ccccc3nc21,·,·,–,–,–,–,·
CCOc1ccc(N2C(=O)NC(=O)/C(=C\c3cc(OC)c(OC)cc3[N+](=O)[O-])C2=O)cc1,–,–,–,–,–,–,·
O=c1[nH]c(=O)n(Cc2ccccc2)c(O)c1/C=N/NCCO,–,–,–,·,–,–,·
O=C1NC(=O)N(c2ccc3c(c2)OCO3)C(=O)/C1=C\c1ccc(-c2ccccc2C(=O)O)o1,–,–,–,·,–,–,·
CC12CCC3C(CCC4C/C(=N/O)CCC43C)C1CCC2O (stereo unspecified),–,–,–,–,–,–,·
COc1ccc(N2C(=O)NC(=O)/C(=C\c3ccc([N+](=O)[O-])s3)C2=O)cc1,–,–,63.7,–,50.9,–,–
O=C1NC(=O)N(CCc2ccc(F)cc2)C(=O)/C1=C/c1ccco1,–,–,167.3,–,–,–,+
CNS(=O)(=O)c1ccc(N=Cc2c(O)n(-c3ccc(C)cc3)c(=O)[nH]c2=O)cc1,–,–,–,·,–,–,·
Cc1cccn2c(=O)c3cc(C(=O)N4CCC5(CC4)OCCO5)n(C)c3nc12,–,·,54.4,–,–,–,·
CN(C)c1ccc(/C=C2/C(=O)NC(=O)N(Cc3ccco3)C2=O)cc1,–,–,–,–,–,–,·
CCCCCCn1c(N)c(C(=O)NCCN2CCOCC2)c2nc3ccccc3nc21,–,·,64.8,–,–,–,–
Nc1c(C(=O)NCc2ccco2)c2nc3ccccc3nc2n1Cc1ccccc1,–,–,–,–,–,–,·
SMILES,14-3-3 Bad PPI,Biofilm kill mix,Hck-Nef inh,Mcl-1 Bim block,Mcl1 Noxa PPI,Mcl1 Bid PPI,Hck Nef conf
NC(=S)c1cn(C2OC(CO)C(O)C2O)c2ncnc(N)c12 (stereo unspecified),–,–,95.3,·,–,–,+
CCOP(=O)(OCC)c1ccc(O)cc1,–,–,–,–,–,–,·
Cc1nn(Cc2ccccc2)c(C)c1C(=O)OCC(=O)Nc1cc(S(C)(=O)=O)ccc1Cl,–,–,–,–,–,–,·
Cc1cccc(N2C(=O)NC(=O)/C(=C/c3ccc(-c4ccc(C(=O)O)c(Cl)c4)o3)C2=O)c1,–,–,58.9,–,–,–,–
CCC1(CC)C(=N)N(C)C(=O)NC1=O,–,–,–,–,–,–,·
C[N+]12CCC(CC1)C(C#N)(N1CCOCC1)C2 (stereo unspecified),–,·,–,–,–,–,·
CCCNC(=O)c1c(N)n(CC2CCCO2)c2nc3ccccc3nc12 (stereo unspecified),–,·,57.3,–,–,–,·
CC(C)OCCCNC(=O)c1c(N)n(CC2CCCO2)c2nc3ccccc3nc12 (stereo unspecified),·,·,52.1,–,·,·,·
C=CCN1C(=O)/C(=C/c2ccc(N3CCOCC3)o2)C(=O)NC1=S,–,–,–,–,–,–,·
N#CCCn1cc(C=C2C(=O)NC(=O)NC2=O)c(-c2ccccc2)n1,–,–,–,–,–,–,·
O=C(O)CCn1cc(C=C2C(=O)NC(=S)NC2=O)c(-c2ccccc2)n1,–,–,90.0,–,61.9,–,–
CC(C)(C)C(=O)NC1CCSC1=O (stereo unspecified),–,–,–,–,–,–,·
Cn1nc(N)c2c1N=P(N1CCOCC1)(N1CCOCC1)N=C2c1ccccc1,–,·,–,–,–,–,·
CCCCn1c(N)c(C(=O)OCCOC)c2nc3ccccc3nc21,–,–,66.4,·,–,–,·
N#Cc1c(N2CCNCC2)nc(-c2ccco2)c2c1CCCC2,–,–,67.2,·,–,–,·
O=C1NC(=O)N(c2ccccc2)C(=O)/C1=C/c1coc2ccc(O)cc2c1=O,–,–,86.5,·,–,–,+
O=C1NC(=O)N(c2ccc(Cl)cc2)C(=O)/C1=C/c1coc2ccc(O)cc2c1=O,–,–,74.7,·,–,–,+
C=CCN1C(=O)NC(=O)/C(=C\c2ccc(-c3ccccc3[N+](=O)[O-])o2)C1=O,–,–,70.0,–,–,–,+
O=C1NC(=O)N(CCc2ccc(F)cc2)C(=O)/C1=C/c1cccs1,–,–,149.0,–,–,–,+
Cc1ccccc1N1C(=O)NC(=O)/C(=C\c2ccc3c(c2)CCCN3Cc2ccccc2)C1=O,–,–,–,–,–,–,·

# Compound activity (PubChem)
